An excerpt weighted towards active compounds, which were near 2.2% of everything screened.
Mcl-1 Bim block – human Bim-Mcl-1 interaction inhibition | Q07820 | Bead-based flow cytometry, Bim peptide-Mcl-1 binding | inhibition, % at 10 µM | 190,000 tested, 0.1% active; in the data active = inhibition above about 40%;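 note: 0% = no compound tracer wells and 100% = peptide blocker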
Mcl1-Noxa inh – disrupts binding of human Mcl-1 to Noxa peptide; TR-FRET Mcl-1/Noxa peptide binding, 2 h; inhibition, % at 21.7 µM; 220,000 tested, 1.5% active; AID 1022;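 active = compounds that cut the protein-peptide binding signal by more than 50% relative to plate controls in a single-dose test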;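 note: His-tagged Mcl-1 with rhodamine Noxa BH3 peptide and terbium anti-His antibody; 0% = Mcl-1 plus Noxa peptide wells and 100% = peptide-only wells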
Mcl1-Bid inh – Mcl-1/Bid interaction inhibition; Q07820; TR-FRET Mcl-1/Bid-Dy647 peptide binding, 1536-well; inhibition, % at 21.7 µM; 220,000 tested, 0.97% active;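 active = compounds that cut the binding signal by more than half at the single screening dose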;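 note: His-tagged Mcl-1 with europium anti-His antibody binding Bid BH3 peptide; 0% = Mcl-1 plus peptide wells and 100% = peptide-only wells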
RBBP9 inhibitor – inhibitors of human serine hydrolase RBBP9. recombinant RBBP9, FP-Rh probe fluorescence polarization. inhibition, % at 7.94 µM. 220,000 tested, 0.2% active. AID 1515;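 active = inhibition above the campaign mean of all tested compounds plus 3 SD, cut at about 14% in these data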;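 note: plate controls were DMSO wells with RBBP9 for no effect and wells lacking RBBP9 protein for full effect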
Target sequence (O75884 whole entry, looked up): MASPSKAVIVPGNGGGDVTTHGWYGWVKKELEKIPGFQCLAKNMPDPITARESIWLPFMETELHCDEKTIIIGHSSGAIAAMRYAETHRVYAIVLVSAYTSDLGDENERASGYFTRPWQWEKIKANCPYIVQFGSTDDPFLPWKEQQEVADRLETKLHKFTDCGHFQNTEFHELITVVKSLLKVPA
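Measured by – fluorescence polarization · Test system – RBBP9 protein · Input – 2.5 µM RBBP9 dispensing solution, before mixing · Measure – percent inhibition from mP, scaled between DMSO and no-protein wells · Benchmarks – DMSO-treated enzyme wells and wells lacking RBBP9 · Times – preincubation 30 min plus labeling 45 min at 25 °C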
MCL1-BIM inh – disrupts human MCL1 binding to BIM-BH3 peptide | Q07820 | GST-MCL1 / FITC-Bim-BH3 fluorescence polarization | inhibition, % at 10.9 µM | 320,000 tested, 0.68% active;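 active = inhibition above the mean inhibition of all tested compounds plus 3 SD, set per campaign, cut at about 40% in these data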;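 note: 0% = DMSO wells and 100% = unlabeled Bim-BH3 peptide control; higher means more loss of mP so more displacement of Bim peptide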
EBV gp42 block – blocks Epstein-Barr virus glycoprotein 42 binding; 220,000 tested, 0.42% active; Q1HVG2; Fluorescence polarization binding assay, mP read-out; inhibition, % (tested at 21.74 µM); AID 1085; in the data active = inhibition above about 50%
Target sequence (Q1HVG2 whole entry, looked up): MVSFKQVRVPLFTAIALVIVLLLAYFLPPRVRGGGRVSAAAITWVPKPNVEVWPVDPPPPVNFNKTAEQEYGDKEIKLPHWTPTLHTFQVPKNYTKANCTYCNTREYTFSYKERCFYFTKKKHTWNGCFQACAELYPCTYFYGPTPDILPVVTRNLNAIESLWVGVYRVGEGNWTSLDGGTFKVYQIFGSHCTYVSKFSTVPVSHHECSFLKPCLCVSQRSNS
Numbers without * were called inactive; i = inactive; / = not tested or not shown.

SMILES	Mcl-1 Bim block	Mcl1-Noxa inh	Mcl1-Bid inh	RBBP9 inhibitor	MCL1-BIM inh	EBV gp42 block
CN(C)CCN(C(=O)c1ccccc1Cl)c1nc2c(Cl)cccc2s1	-4.0	-7.2	57.4*	-4.6	0.4	-17.7
CCN(CC)c1ccc(NC(=O)c2cnn(CC)c2)cc1	-3.0	66.1*	17.9	-5.0	2.3	-3.7
COc1cc(C=O)cc(OC)c1OS(=O)(=O)c1ccc(NC(C)=O)cc1	0.0	51.7*	20.6	0.4	3.5	4.3
O=C(OCc1cccc(F)c1)c1ccc2c(=O)n3c(nc2c1)CCC3	/	-3.3	61.3*	-8.5	-14.5	-11.0
CCC(NC(=O)Nc1ccc(O)cc1)(C(F)(F)F)C(F)(F)F	-1.0	13.5	-15.3	24.0*	13.7	-14.7
COc1ccc(CN2CCN(S(=O)(=O)c3ccccc3)CC2)cc1Br	-1.0	48.0	63.8*	-5.9	6.8	14.3
O=C(Nc1nccs1)c1cc(-c2ccco2)nc2ccccc12	-8.0	81.3*	-88.5	-7.0	23.4	33.1
COC(=O)c1ccc(/C=N/NC(=O)C(=O)NCC2CCCO2)cc1 (configuration not stated)	/	-17.5	-6.6	0.5	-5.3	-12.0
Cc1ccc(Cl)cc1NC(=O)COC(=O)c1ccc(COc2ccc3c(C)cc(=O)oc3c2)cc1	-2.0	-0.8	57.1*	-12.4	-16.7	-68.0
COCCNc1nc2c(c(=O)[nH]c(=O)n2C)n1CCCc1ccccc1	/	/	/	/	-5.6	/
COc1ccc(NC(=O)CCC(=O)c2cccs2)cc1Cl	/	/	/	/	3.0	/
CCOc1cc(N2CCOCC2)c(OCC)cc1NC(=O)CCS(=O)(=O)c1ccc(Cl)cc1	0.0	19.4	101.0*	-3.3	0.1	-18.6
COc1ccc(C2=CC(c3ccc(Cl)cc3)n3cnnc3N2)cc1OC (configuration not stated)	-6.0	14.7	-102.9	-3.4	62.4*	54.7*
Clc1cccc(/C=N/Nc2nc(Cl)nc3ccccc23)c1	0.0	86.7*	-32.1	-3.4	7.4	-8.6
Cc1cccc(NC(=S)N(C)C)c1C	/	0.4	-24.2	-11.0	1.4	-9.4
O=C(Nc1ccc2nc(-c3ccccc3)[nH]c2c1)c1cccs1	7.0	18.1	-24.7	-2.1	-5.2	-12.3
CCc1nc(C)ccc1OCC(=O)O	-1.0	20.1	22.1	-9.4	-7.7	-20.9
c1ccc2c(-c3cncc4ccccc34)cncc2c1	/	/	/	/	3.0	/
Cc1noc(C)c1C(=O)NC1=NCCS1	/	/	/	/	-12.2	/
CCN(CC)c1ccc(NC(=O)c2cccc(C)c2OC)c(C)c1	2.0	62.2*	-21.4	-7.5	-5.2	-7.8
COCCNC(=O)c1noc2c1CCc1cc(OC)ccc1-2	-4.0	64.6*	0.6	-6.0	9.0	-26.3
Cc1ccc(C)c(S(=O)(=O)N2CCCOC2CNC(=O)C(=O)NCc2ccc3c(c2)OCO3)c1 (configuration not stated)	/	/	/	/	31.1	/
CCOc1cc(/C=C2\SC(=S)N(C(C(=O)O)c3ccccc3)C2=O)ccc1O (configuration not stated)	/	51.4*	50.6*	-66.7	-22.2	-43.2
Cc1cc(C)c2nc(NNC(=O)c3ccc(S(=O)(=O)N4CCc5ccccc5C4)cc3)sc2c1	-1.0	-45.8	-40.9	-6.2	3.6	2.8
CCNC(=O)/C(=C/c1ccco1)NC(=O)/C=C/c1ccccc1	-5.0	-4.0	-12.3	-11.3	5.3	-8.1
SMILES	Mcl-1 Bim block	Mcl1-Noxa inh	Mcl1-Bid inh	RBBP9 inhibitor	MCL1-BIM inh	EBV gp42 block
Cc1cc(N(CCO)CCO)ccc1C(c1ccc(N(CCO)CCO)cc1C)c1ccccc1Cl	1.0	101.5*	57.2*	-3.5	23.4	3.9
COc1ccc(-n2cccc2/C=C2/NC(=O)N(c3cccc(Cl)c3)C2=O)cc1	-5.0	32.8	-40.2	-6.4	-25.8	-80.8
COCCNCC(=O)Nc1ccc(C)c(S(=O)(=O)N2CCCCC2)c1	0.0	25.0	4.8	0.6	-2.3	-2.4
CCc1ccc(NS(=O)(=O)c2ccc3[nH]cc(C(=O)NCC4CCCO4)c(=O)c3c2)cc1 (configuration not stated)	-4.0	16.2	54.3*	-10.5	4.2	-0.9
O=c1c(/C=C(\O)c2ccccc2)nc2ccccc2n1-c1ccccc1	9.0	-21.1	2.2	-2.8	-78.3	175.6*
CCC1(c2ccccc2)NC(=O)N(CC(=O)NCc2ccccc2OC)C1=O (configuration not stated)	/	/	/	/	-5.6	/
COc1ccc(N2CCC(CNS(=O)(=O)c3cccc(C(F)(F)F)c3)C2)cc1 (configuration not stated)	0.0	80.3*	5.6	-0.1	4.4	-24.7
O=C(Nc1ccc2[nH]c3c(c2c1)CCCC3)c1ccco1	0.0	11.2	-16.5	0.8	39.9*	68.2*
COCc1nc2oc3ccccc3c(=O)c2cc1C(=O)OC	/	/	/	/	1.6	/
COC(=O)CCC(=O)OC1(C)C(=O)C2=CN(c3ccc(OC)cc3)C(c3ccc(OC)cc3)=CC2=C(Br)C1=O (configuration not stated)	/	/	/	/	13.2	/
O=C1N=C2N(CCN3CCCCC3)c3ccccc3N2/C1=C\c1ccc([N+](=O)[O-])o1	0.0	12.3	83.1*	-7.0	/	-79.0
CCOC(=O)c1c(C)[nH]c(C)c1S(=O)(=O)N(C)CC(=O)N1CCN(c2ccc(OC)cc2)CC1	/	/	/	/	6.5	/
SC(COCc1ccccc1)CN1CCN(Cc2ccc3c(c2)OCO3)CC1 (configuration not stated)	-1.0	-5.0	-55.0	-6.8	7.1	-5.3
Cn1c2c(c(=O)n(C)c1=O)C(c1ccc(Br)cc1)C(C#N)=C(N)N2 (configuration not stated)	/	/	/	/	-3.0	/
COc1ccccc1C1C(C(=O)c2ccco2)=C(O)C(=O)N1c1cc(C)on1 (configuration not stated)	/	/	/	/	-2.8	/
CS(=O)(=O)c1ccccc1-c1nnc(NC(=O)Cc2ccccc2)o1	/	/	/	/	1.4	/
CCOC(=O)/C=C(\C)Sc1cc(O)c2ccccc2c1O	/	87.8*	-9.9	8.7	/	-20.6
O=C(O)c1ccc(-n2cc(-c3cc4ccccc4oc3=O)[nH]c2=S)cc1	0.0	50.5*	-28.9	-4.3	/	-8.2
Cn1c(N)c(C(=O)CSc2nnnn2-c2ccccc2)c(=O)n(C)c1=O	/	-7.6	-6.1	-3.3	-3.5	-12.1
CCN1/C(=C/C=C/C=C/c2sc3ccccc3[n+]2CC)Sc2ccccc21	/	-252.2	i	-36.5	140.3*	30.8
O=C(O)c1ccc(N/N=C/C2=C(N3CCOCC3)C(=C\c3ccccc3)/CC2)cc1	/	75.3*	-80.5	-1.7	-22.6	-11.0
